CAL PDZ FP-1: untagged CAL PDZ binding inhibitors, primary screen, biochemical, fluorescence polarization, HTS; Golgi-associated PDZ and coiled-coil motif-containing protein (Homo sapiens), Q9HD26; purified CAL PDZ, TMR-peptide fluorescence polarization, 1 h; inhibition, % at 24.9 µM; hit rate 0.92% among 300,000; AID 602252, 2012;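 active means mean inhibition of at least 30% with at least half of replicates also reaching 30%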;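 further: 0% = DMSO neutral control and 100% = excess unlabeled competitor peptide PRC23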
ARNT TACC3 PPI: disruptors of ARNT/TACC3 protein interaction, primary screen, biochemical, AlphaScreen, single concentration | hit rate 0.66% among 390,000 | AlphaScreen His-ARNT PAS-B/GST-TACC3 binding, luminescence; TACC3 fragment carries E629A point mutation | inhibition, % at 9.99 µM | AID 623870, 2012 | Transforming acidic coiled-coil-containing protein 3 (Homo sapiens), Q9Y6A5;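 active means mean inhibition of replicates at least 50% and at least half of replicates each reaching 50%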;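 further: 0% = complete ARNT plus TACC3 wells and 100% = ARNT alone without TACC3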
CAL PDZ FP-2: CAL PDZ peptide-binding inhibitors, primary screen, biochemical, fluorescence polarization, Cer-tagged CAL PDZ, HTS; purified CAL PDZ, TMR-peptide fluorescence polarization, 1 h; inhibition, % at 20 µM; hit rate 0.02% among 330,000; AID 504414, 2011;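 active means highest replicate inhibition of at least 40%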;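 further: plate controls were DMSO neutral control wells for no effect and unlabeled competitor peptide control wells for full effect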
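Material – purified CerCALP PDZ construct · Detection – FP readout, S and P plane fluorescence · Measure – percent inhibition from loss of millipolarization · Controls – unlabelled peptide for full inhibition, DMSO wells as neutral · Probe or stimulus – TMR-labelled reporter peptide T*-PRC34 bound in PDZ groove · Times – 1 h at RT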
ARNT Alpha ctr-1: AlphaScreen signal interference compounds, dose response, artefact control for ARNT-TACC3 interaction inhibitor project, biochemical, luminescence, cherry-pick; shares compounds with ARNT TACC3 PPI; His-ARNT PASB-GST AlphaScreen artifact counter-screen; AC50, µM (doses to about 68 µM), without a hit: at the top dose activity change, negative = signal decrease; hit rate 50% among 1,200; AID 651705, 2012;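 active means every separate test run was called active for a drop in luminescence, with AC50 within twice the top valid dose, actives reach about 71 µM in these data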
ARNT Alpha ctr-2: AlphaScreen signal interference by compounds, dose response, artefact control for ARNT/TACC3 disruptor project, biochemical, dual-tagged ARNT, dry powder. shares compounds with ARNT TACC3 PPI. Dual-tagged His-ARNT PASB-GST AlphaScreen artifact counter-screen. AC50, µM. hit rate 70% among 45;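 active means luminescence drop, with half-maximal potency fitted within twice the sample's top valid dose, cut at about 70 µM in these data; inactive means the rest, including signal moving the wrong way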
* = called active by the depositor; / = no result shown; + = active, no number; [ ] = another dose, or the depositor's remark. Rows were chosen to be rich in hits. Some 1.2% of all compounds tested hit in one or more screens of this group.

SMILES	CAL PDZ FP-1	ARNT TACC3 PPI	CAL PDZ FP-2	ARNT Alpha ctr-1	others
CS(=O)(=O)c1cccc(C(=O)Nc2nnc(C3=COCCO3)o2)c1	-0.4	58.7*	0.3	-14.8%
Cc1c(NC(=O)COC(=O)c2ccccc2Cl)c(=O)n(-c2ccccc2)n1C	2.9	21.9	0.4	/
CCOC(=O)/C(C#N)=C1/C=CN(c2ccc(C)cc2)C=N1	0.6	1.5	-3.0	/
CCNC(=S)N(CCc1cccc(C)c1)Cc1cc2cc(OC)c(OC)cc2[nH]c1=O	-4.0	7.8	-0.9	/
CCOc1ccccc1CN1C(=O)NC2(CCCCCC2)C1=O	-0.6	-1.5	-0.2	/
CCc1cc2c(=O)[nH]c(-c3ccccn3)nc2s1	-0.8	76.4*	-1.6	50.8µM*	ARNT Alpha ctr-2=16.8*
C[C@@H]1CN([C@@H](C)CO)C(=O)Cc2cc(NS(=O)(=O)c3ccccc3)ccc2O[C@H]1CN(C)S(=O)(=O)c1cccs1	/	13.0	/	/
O=C(C[C@H]1CC[C@@H](NC(=O)Nc2cccc(F)c2)[C@H](CO)O1)NCC1CCCCC1	/	4.1	/	/
CN1CCN(C(=O)C2CCN(S(=O)(=O)c3cnc[nH]3)CC2)CC1	-0.9	-2.7	-0.5	/
CC(C)NC(=O)N[C@@H]1CC[C@H](CC(=O)NCCN2CCCC2)O[C@H]1CO	/	28.0	/	/
O=C(CSc1n[nH]c(-c2ccccn2)n1)Nc1cccc(Cl)c1	-6.4	55.5*	-0.9	13.6µM*
O=C(N/N=C/c1cccc2nccnc12)c1ccccc1O	/	58.7*	-3.9	30.2µM*
O=C(N/N=C/c1cc(Cl)cc(Cl)c1O)c1ccncc1	-0.4	54.1*	-3.9	33.7µM*
CCCNC(=O)C[C@@H]1CC[C@H]2[C@H](COc3ccc(NC(=O)CC)cc3C(=O)N2C)O1	/	-0.6	/	/
Cc1ccc(C)c(NC(=O)CSc2n[nH]c(-c3ccccn3)n2)c1	/	76.5*	-0.3	10.4µM*
S=C(Nc1ccc(Cl)cc1Cl)N1CCOCC1	-2.0	-3.2	0.1	/
C[C@H](NC(=O)C[C@H]1CC[C@H](NC(=O)c2cccnc2)[C@H](CO)O1)c1ccccc1	/	-5.3	/	/
COCCCNC(=O)c1ccccc1Oc1ccccc1	1.0	-6.1	-0.6	/
O=C(O)C1CC=CCC1C(=O)Nc1ccccc1 (stereo not given)	0.6	0.2	-0.8	/
O=C(Oc1cccc2cccnc12)c1ccc(Br)o1	/	6.8	-2.0	/
CCC(=O)N1[C@@H]2CN(C(=O)Nc3ccccc3Cl)c3ccccc3[C@@H]2[C@@H]1CO	/	4.5	/	/
COc1cc(SC)ccc1C(=O)OCC(=O)NC1CCCCC1	-6.2	-9.0	-1.1	/
CNc1nc(Nc2ccccc2)nc(OCC(F)(F)F)n1	0.1	1.4	-0.6	/
C[C@@H]1CN([C@@H](C)CO)S(=O)(=O)c2ccc(/C=C/c3ccccc3)cc2O[C@H]1CN(C)C(=O)CN1CCOCC1	/	1.0	/	/
O=c1cc(C(F)(F)F)nc(-n2[nH]c3c(c2=O)CCCC3)[nH]1	-0.8	56.2*	/	-23.1%
SMILES	CAL PDZ FP-1	ARNT TACC3 PPI	CAL PDZ FP-2	ARNT Alpha ctr-1	others
CC1CCN(S(=O)(=O)c2ccc(C(=O)Nc3nnc(C4=COCCO4)o3)cc2)CC1	/	62.0*	0.3	-25.3%	ARNT Alpha ctr-2=>136
O=C(C[C@@H]1CC[C@H]2[C@@H](COC[C@@H](O)CN2C(=O)c2ccc(F)cc2)O1)NCc1cccc(F)c1	/	-4.9	/	/
COC(=O)c1sc(N)c(C(=O)OC)c1Cn1ncc(Cl)c(Cl)c1=O	4.3	51.9*	0.9	-10.3%
CC(C)NC(=O)N(C)C[C@H]1OCCCC[C@H](C)Oc2ccc(NC(=O)Cc3ccccc3)cc2C(=O)N([C@H](C)CO)C[C@H]1C	/	105.7*	/	-2.9%[42 µM]
CN1[C@@H]2Cn3c(ccc(C4=CCCC4)c3=O)[C@H]1[C@@H](C(=O)N1CCCCC1)[C@@H]2CO	/	4.9	/	/
COc1cccc(S(=O)(=O)N[C@@H]2CC[C@@H](CCn3cc(-c4ccccc4OC)nn3)O[C@H]2CO)c1	/	8.1	/	/
CC(C)NC(=O)N(C)C[C@@H]1OCCCC[C@H](C)Oc2ccc(N(C)C)cc2C(=O)N([C@H](C)CO)C[C@@H]1C	/	-2.3	/	/
COc1ccc(C(c2nnnn2C2CCCC2)N2CCc3ccccc3C2)cc1OC (stereo not given)	-2.4	58.0*	0.9	-25.5%
CCOC(=O)c1c(C)[nH]c(C(=O)OCC(=O)NCc2ccc(OC)c(OC)c2)c1C	-4.2	-0.6	-0.8	/
CC(C)Nc1nc(NC(C)C)nc(C(=O)OCCO)n1	/	57.1*	-1.1	-13.2%
C[C@@H]1CCCCO[C@H](CN(C)C(=O)CCCN(C)C)[C@H](C)CN([C@H](C)CO)C(=O)c2cc(NC(=O)C3CCCCC3)ccc2O1	/	-0.5	/	/
C[C@@H]1CN([C@H](C)CO)C(=O)c2cc(N(C)C)ccc2O[C@@H](C)CCCCO[C@@H]1CN(C)Cc1ccc2c(c1)OCO2	/	57.2*	/	57.5µM*
C[C@@H]1CN([C@@H](C)CO)C(=O)Cc2cc(NC(=O)CCC(F)(F)F)ccc2O[C@@H]1CN(C)CC1CC1	/	-14.2	/	/
O=C(N/N=C/c1ccc(Sc2ccccn2)o1)c1cc2ccccc2cc1O	/	3.8	-3.1	/
COc1ccc(OC)c2nc3c(C(=O)NCCN(C)C)cccc3nc12	-1.5	20.3*	-0.3	-5.5%
Cc1cc(Br)ccc1Nc1nc(N)nc(N)c1N=O	0.0	-4.8	-0.8	/
O=C1CCN(Cc2ccccc2)C=C1c1ccc(C(F)(F)F)cc1	-2.7	+	0.3	-18.0%
COc1ccc(S(=O)(=O)Nc2ccc3c(c2)C(=O)N([C@H](C)CO)C[C@H](C)[C@@H](CN(C)C)OCCCC[C@@H](C)O3)cc1	/	-3.3	/	/
O=C(Nc1nnc(C2=COCCO2)o1)c1ccc(S(=O)(=O)N2CCCCC2)cc1	3.2	35.6	-0.8	/	ARNT Alpha ctr-2=>136
Cc1cccc(CSc2[nH]c(=O)ncc2C)c1	-1.7	-7.2	-4.3	/
O=C(c1ccccc1)N1C[C@@H]2[C@H](c3ccccc31)[C@@H](CO)N2C(=O)CN1CCOCC1	/	-19.7	/	/
Cc1cc(C(=O)Nc2cccc3c2O[C@H](CN(C)C(=O)Nc2ccccc2)[C@H](C)CN([C@@H](C)CO)C3=O)n(C)n1	/	4.5	/	/
O=C(C[C@H]1C=C[C@H](NS(=O)(=O)c2ccc(F)cc2)[C@H](CO)O1)N1CCN(c2ccccc2)CC1	/	52.3*	/	0.4%[38 µM]
CC1CCN(S(=O)(=O)c2ccc(C(=O)Nc3nnc(-c4ccno4)o3)cc2)CC1	/	/	/	/	ARNT Alpha ctr-2=>136
Clc1ccc(-c2c[n+]3c(n2-c2ccccc2)SCC3)cc1	-4.0	-2.5	-0.6	/
Fc1ccc(-c2ccc(CNCc3ccccn3)o2)cc1	-6.7	61.4*	-3.7	-28.7%
C[C@@H]1CN([C@H](C)CO)C(=O)c2cccc(NC(=O)Nc3ccc(F)cc3)c2O[C@H]1CN(C)C(=O)Nc1ccc(F)cc1	/	0.9	/	/

Screening results (PubChem)
